# Compound activity: PubChem BioAssay, The Scripps Research Institute Molecular Screening Center
# Only some compounds are listed: those with a hit (about 0.58% of all), similar ones and a draw of the others.
# V1R ag counter: activates human V1a receptor in oxytocin agonist counter-screen; CHO-V1R cells, Fluo-8 calcium fluorescence, agonist mode; 0% DMSO, 100% 3 nM vasopressin; activation, % at 3 µM; 0.25% of 320,000 active; AID 2797;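 active = activation above the mean activation of all tested compounds plus 3 SD, per screening run, cut at about 20% in these data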;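 also: signal is peak over basal fluorescence ratio across a 100 second FLIPR read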
# Target sequence (P37288 whole entry, looked up): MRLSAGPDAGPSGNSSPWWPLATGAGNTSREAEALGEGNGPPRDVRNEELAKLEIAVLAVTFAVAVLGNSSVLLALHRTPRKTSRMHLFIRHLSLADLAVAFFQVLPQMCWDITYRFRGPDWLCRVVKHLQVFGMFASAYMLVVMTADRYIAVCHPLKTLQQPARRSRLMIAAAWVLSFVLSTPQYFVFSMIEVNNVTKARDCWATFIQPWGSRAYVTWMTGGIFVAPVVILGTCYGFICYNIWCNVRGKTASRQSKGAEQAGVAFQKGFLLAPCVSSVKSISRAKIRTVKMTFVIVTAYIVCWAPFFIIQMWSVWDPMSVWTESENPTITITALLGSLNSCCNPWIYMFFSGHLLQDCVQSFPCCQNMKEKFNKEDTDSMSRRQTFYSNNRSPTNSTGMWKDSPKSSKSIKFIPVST
# OXTR potentiator: potentiates the human oxytocin receptor response. P30559. CHO-OTR cells, Fluo-8 calcium fluorescence, potentiator mode; 0% = oxytocin EC15, 100% = EC100. activation, % at 3 µM. 0.061% of 320,000 active. AID 2445;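 active = activation above that plate's cutoff, the mean activation of tested compounds plus 3 SD, cut at about 6.6% in these data, passing the limit was not always enough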;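 also: 100% uses oxytocin at 75 nM as the full agonist control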
#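 Measured by – Fluo-8 calcium dye fluorescence · Test system – human OTR in CHO cells · Dosing – one concentration, 3.0 µM compound · Controls – EC15 oxytocin alone as 0%, 75 nM oxytocin as 100% · Evaluation – normalized max/min fluorescence ratio, % activation · Timing – 6 min pre-incubation, 100 s read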
# TRPML3 agonist: agonists of human TRPML3 channel; 0.29% of 220,000 active; activation, % at 3 µM; HEK293 TRPML3-YFP, Fluo-8 calcium fluorescence; 100% = the carbachol control signal; Q8TDD5; AID 1448;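 active = activation above its plate's cutoff, the mean activation of the plate's test wells plus 3 SD, cut at about 12% in these data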;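 also: 0% = DMSO only wells and 100% = carbachol wells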
#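 system = HEK293 cells stably carrying human TRPML3-YFP | doses = one concentration, 3 µM nominal, 0.3% DMSO | timing = dye loading 1 h 37 °C then 30 min ambient, 125 s read | detection = Fluo-8 calcium dye fluorescence, ex 470-495, em 515-575 nm | benchmarks = high control carbachol 87 µM, low control DMSO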
# OXTR agonist: activates the human oxytocin receptor; P30559; CHO-OTR cells, Fluo-8 calcium fluorescence; normalized: DMSO 0%, oxytocin 100%; activation, % at 3 µM; 0.32% of 320,000 active; AID 2435;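 active = activation above the mean of all tested compounds plus 3 SD, cutoff set per screening run, cut at about 20% in these data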;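 also: peak over basal fluorescence ratio from a 100 s FLIPR kinetic read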
# TRPN1 ag: zebrafish TRPN1 (NompC) channel agonism. 0.18% of 220,000 active. activation, % at 3 µM. HEK293 zebrafish TRPN1-YFP, Fluo-8 calcium fluorescence; 100% = response to 87 µM carbachol. AID 1424;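 active = activation above its plate's cutoff, the mean activation of test wells on that plate plus 3 SD, cut at about 19% in these data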;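 also: 0% = DMSO alone and 100% = 87 µM carbachol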
#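 Assay system: Zebrafish TRPN1-YFP in HEK293 cells | Incubation: Dye loading 1 h at 37 °C, then 30 min room temperature | Measured by: Kinetic Fluo-8 fluorescence, ex 470-495, em 515-575 nm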
# TRPN1 ag 2: activates zebrafish TRPN1, counter-screen for TRPML3 agonists. shares compounds with TRPML3 agonist. HEK293 zebrafish TRPN1-YFP, Fluo-8 calcium fluorescence; scaled: carbachol wells 100%, DMSO wells 0%. activation, % at 3 µM. 10% of 310 active. AID 1525;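 active = mean activation over replicates above a set limit taken from the earlier TRPN1 channel primary screen, cut at about 19% in these data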;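 also: 100% = carbachol and 0% = 0.3% DMSO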
# TRPML3 confirm: human TRPML3 agonism, confirmation. activation, % at 3 µM. 80% of 310 active. HEK293 TRPML3-YFP, Fluo-8 calcium fluorescence; 100% set by carbachol, 0% by DMSO. shares compounds with TRPML3 agonist;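 active = activation above a set limit derived from the earlier primary screen, cut at about 12% in these data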
# Starred values were filed as active, the others as inactive; . = not tested or not shown.
SMILES,V1R ag counter,OXTR potentiator,TRPML3 agonist,OXTR agonist,TRPN1 ag,others
CN(C1CCCCC1)S(=O)(=O)c1cccc(C#N)c1,0.4,-8.6,63.1*,-1.0,0.3,TRPN1 ag 2=0.0;TRPML3 confirm=44.0*
Cc1ccc(CNc2ccc3c(c2)ncn3C(C)C)cc1,2.7,-6.4,36.2*,-1.3,13.0,TRPN1 ag 2=36.1*;TRPML3 confirm=29.1*
N#C/C(=C\c1cn(CCOc2ccccc2)c2ccccc12)C(=O)NCC1CCCO1 (stereo not drawn),3.5,-7.6,25.1*,2.0,-0.1,TRPN1 ag 2=0.5;TRPML3 confirm=10.8
Cc1cc(C)c(N2CCN(S(=O)(=O)N3CCCCCC3)CC2)c(C)c1,0.8,-19.1,66.8*,0.6,1.7,TRPN1 ag 2=44.6*;TRPML3 confirm=165.2*
Cc1ccc(S(=O)(=O)NC2CCCCC2)c2nsnc12,0.3,-7.1,11.5*,-2.4,-0.7,TRPN1 ag 2=0.5;TRPML3 confirm=12.1*
O=C(CSc1nc2ccccc2c(=O)n1-c1ccc(OC(F)F)cc1)NC1CC1,-0.1,-0.6,.,0.1,.,
CCCCn1c(Cn2nc(C(=O)O)c3ccccc3c2=O)nc2cc(S(N)(=O)=O)ccc21,-0.6,-11.0,.,0.3,.,
CCOc1cc(N2CCOCC2)c(OCC)cc1NC(=O)CN1C(=O)NC2(CCCCCCC2)C1=O,1.0,2.9,0.9,0.7,-0.5,
CCOc1c(OC(C)=O)ccc(/C=C/c2ccc3cccc(OC(C)=O)c3n2)c1[N+](=O)[O-],-0.1,-8.6,0.2,-0.2,0.1,
CC1CCN(C(=O)C2CCN(S(=O)(=O)c3cnc[nH]3)CC2)CC1,2.7,-3.9,0.3,3.6,-0.8,
Fc1ccccc1-c1csc(=Nc2cccnc2)n1CCCn1ccnc1,0.2,-12.1,0.0,-0.1,1.4,
O=C(C(=O)N1CCCC1)c1c(-c2ccccc2)[nH]c2ccccc12,0.4,-12.3,.,-1.3,.,
COC(=O)C(NC(=O)c1ccccc1C(=O)O)c1ccc2ccccc2c1 (stereo not drawn),-1.4,-6.2,.,-0.8,.,
O=C1OCCC1Sc1nnc(-c2ccc(F)cc2)n1Cc1ccccc1 (stereo not drawn),0.3,-0.9,0.5,-0.1,1.1,
O=C(C1CCN(S(=O)(=O)N2CCOCC2)CC1)N1CCOCC1,0.7,0.9,16.1*,-0.4,0.7,TRPN1 ag 2=0.5;TRPML3 confirm=0.8
CCOC(=O)c1sc(NC(=O)c2ccc(Cl)s2)cc1C,0.7,-0.7,0.7,1.6,0.8,
COC(=O)c1sc(-c2ccc(Cl)cc2)cc1NC(=O)/C=C/C(=O)O,15.4,-17.4,0.4,21.8*,1.6,
Cc1onc(-c2ccccc2)c1C(=O)N(Cc1ccco1)Cc1cccs1,.,.,28.7*,.,-2.2,TRPN1 ag 2=-3.0;TRPML3 confirm=18.9*
Cc1ccc(-c2noc(CCC(=O)NCCCN3CCN(c4cccc(Cl)c4)CC3)n2)cc1,21.1*,-20.6,1.6,30.7*,2.4,
Cc1ccc(O)c(NC(=S)NC(=O)Cc2ccc(Cl)cc2)c1,78.5*,-23.9,.,73.3*,.,
COc1cc(CCC(O)CC(=O)CCc2ccccc2)ccc1O (stereo not drawn),1.3,-5.8,-0.6,0.5,-0.4,
CCCCn1c(C)cc(C)c(S(=O)(=O)c2ccccc2C)c1=O,-0.9,-9.1,17.8*,-1.4,-1.6,TRPN1 ag 2=-2.0;TRPML3 confirm=58.3*
O=C1NCC(c2ccccc2)C1C(=O)N/N=C/c1ccc(Cl)s1 (stereo not drawn),1.5,-3.2,15.2*,-0.2,2.5,TRPN1 ag 2=20.4*;TRPML3 confirm=20.2*
CSc1ccc(S(=O)(=O)NC2CC2)cc1,0.4,-12.8,.,-0.6,.,
Oc1c(Cl)cc(Cl)cc1Sc1cc(Cl)cc(Cl)c1O,9.2,-10.9,12.9*,16.6,16.0,TRPN1 ag 2=29.4*;TRPML3 confirm=13.4*
SMILES,V1R ag counter,OXTR potentiator,TRPML3 agonist,OXTR agonist,TRPN1 ag,others
CCCSc1nc(C)cc(C)c1S(=O)(=O)c1ccccc1C,0.8,-17.2,4.2,-1.4,-0.9,
CCc1ccc(C(=O)C(C)OC(=O)c2nc3nc(C)cc(C)n3n2)cc1 (stereo not drawn),-0.8,-13.3,.,-0.4,.,
COC(=O)C1=C(C)N(Cc2ccccc2)C(=NCC(C)C)N[C@H]1c1cccc(C(F)(F)F)c1,3.3,-10.0,.,14.1,.,
COc1ccc(C(=O)NNC(=S)NC(=O)c2ccc(OC)cc2)cc1,28.2*,-26.5,.,43.1*,.,
COc1cc(S(=O)(=O)N2CCCCCC2)ccc1Cl,5.4,-9.6,44.0*,-2.3,-1.6,TRPN1 ag 2=-1.0;TRPML3 confirm=61.5*
O=C(N/C(=C\c1ccccc1)C(=O)N1CCN(CCO)CC1)c1ccccc1,1.5,-7.0,1.1,-0.5,0.9,
CCc1ccc(N(C(=O)c2csnn2)C(C(=O)NC(C)(C)CC)c2ccccn2)cc1 (stereo not drawn),2.4,-8.9,-0.1,-1.1,-1.2,
CCC1(c2ccccc2)NC(=O)N(CC(=O)NNC(=O)COc2ccc(Cl)cc2C)C1=O (stereo not drawn),-0.8,-2.6,.,-0.8,.,
CN(CC(=O)Nc1ccc(F)cc1)C(=O)CSc1ccc2c(c1)OCCO2,0.0,-3.6,.,0.1,.,
CCOc1ccccc1N(CC(=O)NC1CCCCC1)C(=O)c1nsc(Cl)c1Cl,-1.8,-1.4,42.9*,-1.2,-1.7,TRPN1 ag 2=-0.7;TRPML3 confirm=36.2*
COc1ccc(CCn2c(-c3cc([N+](=O)[O-])cc([N+](=O)[O-])c3)nc3nc4ccccc4nc32)cc1,0.6,0.3,0.6,0.1,-0.5,
COc1ccc(C(C)(C)C)cc1NC(=O)c1cc(S(=O)(=O)N(C)C)ccc1N1CCCC1,-1.8,-8.9,33.6*,-2.8,-1.6,TRPN1 ag 2=0.1;TRPML3 confirm=33.2*
CCOc1cc(/C=C2\SC(=S)N(C(C(=O)O)c3ccccc3)C2=O)ccc1O (stereo not drawn),32.3*,-34.4,13.4*,37.9*,14.4,TRPN1 ag 2=33.3*;TRPML3 confirm=15.2*
Cc1ccc(CNC(=O)Cn2nnc(C(=O)Nc3cccc(C)c3C)c2N)cc1,2.1,-6.1,.,1.9,.,
CCCCCCN=C(C)c1ccccc1O,-0.3,-1.3,-0.8,0.8,1.2,
CC(C)(C)N(NC(=O)Nc1ccc(F)cc1)C(=O)c1ccccc1,1.3,-2.2,0.3,0.1,0.6,
O=C(Nc1ccccc1Cl)OC1CCCCC1,2.4,-5.5,.,-1.8,.,
CC1CC(C)CN(CCOc2ccc(Br)cc2)C1 (stereo not drawn),0.8,-1.0,0.3,0.4,1.6,
CC(C)c1ccc(S(=O)(=O)N2CCCCC2)cc1,-1.1,-2.2,14.6*,-0.7,-0.1,TRPN1 ag 2=-0.7;TRPML3 confirm=14.6*
CCC(C(=O)Nc1cc(C)nn1-c1nc(C)cc(C)n1)c1ccccc1 (stereo not drawn),0.6,-10.6,23.3*,-1.1,2.2,TRPN1 ag 2=1.9;TRPML3 confirm=22.6*
